Consider 17 molecules from ChEMBL document CHEMBL1146234, “Synthesis and biological evaluation of N-pyrazolyl-N'-alkyl/benzyl/phenylureas: a new class of potent inhibitors of interleukin 8-induced neutrophil chemotaxis” (J Med Chem, 2007).

pIC50: −log10 of the molar value. Activity calls are given as the source filed them. No cut-off for these calls is given here.

For the first experiment, the system named is Neutrophil. The experiment is described as follows: Inhibition of IL8-induced neutrophil chemotaxis after 45 mins by Boyden chamber assay. The class given is functional, cell-based. As to conditions: Homo sapiens, 0.75 h. The gist of the method:
(§1)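 Leading-front Boyden assay with donor neutrophils. Cells were preincubated 15 min at room temperature ± compound. Then 4 × 10⁵ cells were placed above a 3 µm cellulose ester filter, with IL8 or fMLP below. After 45 min at 37 °C, filters were hematoxylin-stained and the leading-front distance was read at ×400, 5 fields per filter, in duplicate. Net migration = stimulated minus spontaneous. IC₅₀ came from nonlinear regression, ≥3 experiments.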
Take `CCOC(=O)c1cnn(CC(O)c2ccccc2)c1NC(=O)NC1CC1` (stereo not given): the pIC50 was 5.26.
On the same count and under the same terms, in the case of `CCOC(=O)c1cnn(CC(O)c2ccccc2)c1NC(=O)NCCc1ccccc1` (stereo not given) it was 6.21; in that of `CCOC(=O)c1cnn(CC(O)c2ccccc2)c1NC(=O)Nc1cccc(Cl)c1` (stereo not given), 5.81.
Same read-out and setting: in the case of `CCOC(=O)c1cnn(CC(O)c2ccccc2)c1NC(=O)Nc1ccc(F)cc1` (stereo not given) it was 7.48; in that of `CCOC(=O)c1cnn(CC(O)c2ccccc2)c1NC(=O)N1CCCC1` (stereo not given), 5.31; in that of `CCOC(=O)c1cnn(CC(O)c2ccccc2)c1NC(=O)N1CCOCC1` (stereo not given), 6.02.
Same read-out and setting: in the case of `CCOC(=O)c1cnn(CC(O)c2ccccc2)c1NC(=O)NCc1ccccc1F` (stereo not given) it was 5.83.
As to `CCOC(=O)c1cnn(CC(O)c2ccccc2)c1NC(=O)NCc1ccccc1Br` (stereo not given), the pIC50 is 5.75.
On the same count and under the same terms, in the case of `CCOC(=O)c1cnn(CC(O)c2ccccc2)c1NC(=O)Nc1ccccc1F` (stereo not given) it was 7.48.
Still for that read-out and setting: in the case of `CCOC(=O)c1cnn(CC(O)c2ccccc2)c1NC(=O)Nc1cccc(C)c1` (stereo not given) it was 6.40.
On to `CC(C)NC(=O)Nc1ccnn1CC(O)c1ccccc1` (stereo not given), for which the pIC50 was 6.08.
The same measure, in the same setting: to `CCOC(=O)c1cnn(CC(O)c2ccccc2)c1NC(=O)N1CCCCC1` (stereo not given) belongs 5.51; to `CCOCCNC(=O)Nc1c(C(=O)OCC)cnn1CC(O)c1ccccc1` (stereo not given), 6.00.
Still for that read-out and setting: to `CCOC(=O)c1cnn(CC(O)c2ccccc2)c1NC(=O)Nc1ccc(C)cc1` (stereo not given) belongs 6.35; to `CCOC(=O)c1cnn(CC(O)c2ccccc2)c1NC(=O)NCc1ccc(Br)cc1` (stereo not given), 5.41.
Still for that read-out and setting: to `CCOC(=O)c1cnn(CC(O)c2ccccc2)c1NC(=O)Nc1ccccc1OC` (stereo not given) belongs 5.92.

The subject of the next experiment is Neutrophil. The experiment can be described thus: Inhibition of fMLP-induced neutrophil chemotaxis after 45 mins by Boyden chamber assay. As to conditions: Homo sapiens. The class given is functional, cell-based. Summed up:
as §1
Turning to `CCOC(=O)c1cnn(CC(O)c2ccccc2)c1NC(=O)NC1CC1` (stereo not given), the outcome was inactive.
The same measure, in the same setting: in the case of `CCOC(=O)c1cnn(CC(O)c2ccccc2)c1NC(=O)NCCc1ccccc1` (stereo not given) it was “inactive”; in that of `CCOC(=O)c1cnn(CC(O)c2ccccc2)c1NC(=O)Nc1cccc(Cl)c1` (stereo not given), “inactive”; in that of `CCOC(=O)c1cnn(CC(O)c2ccccc2)c1NC(=O)Nc1ccc(F)cc1` (stereo not given), “inactive”.
Consider `CCOC(=O)c1cnn(CC(O)c2ccccc2)c1NC(=O)N1CCCC1` (stereo not given), for which the result was inactive.
Same read-out and setting: in the case of `CCOC(=O)c1cnn(CC(O)c2ccccc2)c1NC(=O)N1CCOCC1` (stereo not given) it was “inactive”; in that of `CCOC(=O)c1cnn(CC(O)c2ccccc2)c1NC(=O)NCc1ccccc1F` (stereo not given), “inactive”; in that of `CCOC(=O)c1cnn(CC(O)c2ccccc2)c1NC(=O)NCc1ccccc1Br` (stereo not given), “inactive”.
The same measure, in the same setting: to `CCOC(=O)c1cnn(CC(O)c2ccccc2)c1NC(=O)N1CCN(Cc2ccccc2)CC1` (stereo not given) belongs “inactive”; to `CCOC(=O)c1cnn(CC(O)c2ccccc2)c1NC(=O)Nc1ccccc1F` (stereo not given), “inactive”.
The same measure, in the same setting: to `CCOC(=O)c1cnn(CC(O)c2ccccc2)c1NC(=O)Nc1cccc(C)c1` (stereo not given) belongs “inactive”; to `CC(C)NC(=O)Nc1ccnn1CC(O)c1ccccc1` (stereo not given), “inactive”.
Take `CCOC(=O)c1cnn(CC(O)c2ccccc2)c1NC(=O)N1CCCCC1` (stereo not given): the outcome was inactive.
In the case of `CCOCCNC(=O)Nc1c(C(=O)OCC)cnn1CC(O)c1ccccc1` (stereo not given), the outcome was inactive.
On the same count and under the same terms, in the case of `CCOC(=O)c1cnn(CC(O)c2ccccc2)c1NC(=O)Nc1ccc(C)cc1` (stereo not given) it was “inactive”.
The same measure, in the same setting: to `CCOC(=O)c1cnn(CC(O)c2ccccc2)c1NC(=O)NCc1ccc(Br)cc1` (stereo not given) belongs “inactive”.
On the same count and under the same terms, in the case of `CCOC(=O)c1cnn(CC(O)c2ccccc2)c1NC(=O)Nc1ccccc1OC` (stereo not given) it was “inactive”.

Another experiment has as its system Neutrophil. The experiment can be described thus: Cytotoxicity against human neutrophils assessed as viable cells after 2 hrs. Also noted: concentration or dose not given beside the values. The class given is functional.
Settings: not given
The gist of the method:
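Human neutrophils (2 × 10⁶/mL) from healthy donors were incubated 2 h at 37 °C under CO₂ in HBSS:PBS (3:1) with 1 mg/mL BSA, with compounds. Membrane integrity was read by fluorescein diacetate/ethidium bromide staining for 10 min at room temperature, under UV dark-field microscopy. Green cells were scored viable; red nuclei were scored necrotic.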
In the case of `CCOC(=O)c1cnn(CC(O)c2ccccc2)c1NC(=O)NC1CC1` (stereo not given), the Activity is reported as 90%.
On the same count and under the same terms, in the case of `CCOC(=O)c1cnn(CC(O)c2ccccc2)c1NC(=O)NCCc1ccccc1` (stereo not given) it was 90%; in that of `CCOC(=O)c1cnn(CC(O)c2ccccc2)c1NC(=O)Nc1cccc(Cl)c1` (stereo not given), 90%; in that of `CCOC(=O)c1cnn(CC(O)c2ccccc2)c1NC(=O)Nc1ccc(F)cc1` (stereo not given), 90%.
Take `CCOC(=O)c1cnn(CC(O)c2ccccc2)c1NC(=O)N1CCCC1` (stereo not given): the Activity was determined as 90%.
For the molecule `CCOC(=O)c1cnn(CC(O)c2ccccc2)c1NC(=O)N1CCOCC1` (stereo not given), the Activity was 90%.
Still for that read-out and setting: in the case of `CCOC(=O)c1cnn(CC(O)c2ccccc2)c1NC(=O)NCc1ccccc1F` (stereo not given) it was 90%; in that of `CCOC(=O)c1cnn(CC(O)c2ccccc2)c1NC(=O)NCc1ccccc1Br` (stereo not given), 90%.
The same measure, in the same setting: to `CCOC(=O)c1cnn(CC(O)c2ccccc2)c1NC(=O)N1CCN(Cc2ccccc2)CC1` (stereo not given) belongs 90%; to `CCOC(=O)c1cnn(CC(O)c2ccccc2)c1NC(=O)Nc1ccccc1F` (stereo not given), 90%; to `CCOC(=O)c1cnn(CC(O)c2ccccc2)c1NC(=O)Nc1cccc(C)c1` (stereo not given), 90%.
The same measure, in the same setting: to `CC(C)NC(=O)Nc1ccnn1CC(O)c1ccccc1` (stereo not given) belongs 90%; to `CCOC(=O)c1cnn(CC(O)c2ccccc2)c1NC(=O)N1CCCCC1` (stereo not given), 90%; to `CCOCCNC(=O)Nc1c(C(=O)OCC)cnn1CC(O)c1ccccc1` (stereo not given), 90%.
Turning to `CCOC(=O)c1cnn(CC(O)c2ccccc2)c1NC(=O)Nc1ccc(C)cc1` (stereo not given), the Activity was 90%.
Still for that read-out and setting: to `CCOC(=O)c1cnn(CC(O)c2ccccc2)c1NC(=O)NCc1ccc(Br)cc1` (stereo not given) belongs 90%.
On to `CCOC(=O)c1cnn(CC(O)c2ccccc2)c1NC(=O)Nc1ccccc1OC` (stereo not given), for which the Activity is reported as 90%.
